Results gathered from unrelated publications.
Protocols differ between the studies behind these lines.
ABL1 E255K phosphorylated: Tyrosine-protein kinase ABL1, phosphorylated (ABL1, Homo sapiens, UniProt P00519, E255K)
ABL1: Tyrosine-protein kinase ABL1 (ABL1, Homo sapiens, UniProt P00519)

| target | test | conditions | measurement | value | Structure (SMILES) |
| --- | --- | --- | --- | --- | --- |
| Tyrosine-protein kinase ABL1, non-phosphorylated (ABL1, Homo sapiens, UniProt P00519, F317I) | enzyme activity, inhibitor | 1 µM | inhibition | 0% | CO[C@@H]1[C@H](N(C)C(=O)c2ccccc2)C[C@H]2O[C@]1(C)n1c3ccccc3c3c4c(c5c6ccccc6n2c5c31)C(=O)NC4 |
| Tyrosine-protein kinase ABL1, non-phosphorylated (ABL1, Homo sapiens, UniProt P00519) | binding, competition with immobilised ligand | 0.5 µM | remaining binding | 85% | CCCCC(=O)Nc1ccc(-c2ccc3ncn(CCC)c(=O)c3c2)cn1 |
| ABL1 E255K phosphorylated | binding, competition with immobilised ligand | 1 µM | remaining binding | 77% | C[C@H]1CC[C@H](n2c3cnccc3c3cnc(Nc4ccc5c(n4)CCN(C(=O)CO)C5)nc32)CC1 |
| Tyrosine-protein kinase ABL1, phosphorylated (ABL1, Homo sapiens, UniProt P00519, Y253F) | enzyme activity, inhibitor | 1 µM | inhibition | 22% | CC#CC(=O)N1CCC[C@H]1c1nc(-c2ccc(C(=O)Nc3ccccn3)cc2)c2c(N)nccn12 |
| ABL1 E255K phosphorylated | binding, competition with immobilised ligand | 1 µM | remaining binding | 38% | CN1CCN(C(=O)c2ccc(NC(=O)Nc3ccc(N(C)c4ccnc(Nc5ccc(CS(C)(=O)=O)cc5)n4)cc3)cc2)CC1 |
| Tyrosine-protein kinase ABL1, phosphorylated (ABL1, Homo sapiens, UniProt P00519, T315I) | cell-free assay, competition with immobilised ligand | 25 µM | remaining binding | 100% | N#Cc1ccc(NC(=O)Nc2ccccc2)cc1 |
| ABL1 | binding | 1 µM | remaining binding | 102% | COc1ccc2oc(-c3ccc4nc(N)oc4c3)c/c(=N\c3ccccc3NC(=O)CCN)c2c1 |
| Tyrosine-protein kinase ABL1, phosphorylated (ABL1, Homo sapiens, UniProt P00519) | binding | 0.1 µM | remaining binding | 27% | C1=C/COCc2cc(ccc2OCCN2CCCC2)Nc2nccc(n2)-c2cccc(c2)COC/1 |
| ABL1 | enzyme activity, inhibitor | 100 pM | inhibition | > 50% | [2H]c1cc(C)c(NC(=O)c2cnc(Nc3cc(N4CCCCC4)nc(C)n3)s2)c(Cl)c1 |
| Tyrosine-protein kinase ABL1 (ABL1, Homo sapiens, UniProt P00519, M351T) | binding | 1 µM | remaining binding | 100% | Cc1ccc(NC(=O)c2ccnc(C(F)(F)F)c2)cc1-c1cc(OCCO)nc(N2CCOCC2)c1 |
| Tyrosine-protein kinase ABL1, phosphorylated (ABL1, Homo sapiens, UniProt P00519, M351T) | enzyme activity, inhibitor | 1 µM | inhibition | 0% | C=CC(=O)N1CCC([C@@H]2CCNc3c(C(N)=O)c(-c4ccc(Oc5ccccc5)cc4)nn32)CC1 |
